# Results from article PMC10193968 (Proceedings of the National Academy of Sciences of the …, 2023).
# Columns and labels:
# [1] = system: S. frugiperda males; details: presence at 1% in synthetic pheromone blends; cited from earlier work
# [2] = system: S. littoralis males; details: traps baited with their own sex pheromones; cited from earlier work
# [3] = system: S. litura males; details: traps baited with their own sex pheromones; cited from earlier work
# [4] = system: SfruOR5; experiment: Two-electrode voltage-clamp on Xenopus oocytes expressing SfruOR5; assay type: cell-based, S. frugiperda; details: 10^–4 M; panel of 13 pheromone compounds; confirms the Drosophila OSN profile
# [5] = system: SlituOR5; experiment: Two-electrode voltage-clamp on Xenopus oocytes expressing SlituOR5; assay type: cell-based, S. litura; details: 10^–4 M; panel of 13 pheromone compounds; confirms the Drosophila OSN profile
# [6] = system: SexiOR5; experiment: Two-electrode voltage-clamp on Xenopus oocytes expressing SexiOR5; assay type: cell-based, S. exigua; details: 10^–4 M; panel of 13 pheromone compounds; confirms the Drosophila OSN profile
# [7] = system: SlitOR75; experiment: Single-sensillum recordings on Drosophila at1 OSNs expressing SlitOR75; assay type: cell-based, S. littoralis; details: 10 μg loaded in the stimulus cartridge; panel of 26 pheromone compounds
# Summary of the method: (§1)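 Receptor expressed in Drosophila at1 OSNs in place of Or67d (UAS-Or × Or67d-GAL4, double homozygous). Flies kept on cornmeal–yeast–agar at 25 °C, 12 h:12 h light:dark. Single-sensillum extracellular recording with 500 ms stimulation from Pasteur-pipette cartridges holding 10 µg compound (hexane dilution) on filter paper. Panel of 26 pheromone compounds. Active if different from solvent alone (one-way ANOVA, Dunnett's post hoc).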
# [8] = system: AncOR75; assay type: cell-based, ancestor of S. littoralis and S. litura; details: doses 10 ng to 100 µg in the stimulus cartridge
# Summary of the method: (§2)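 Dose–response by single-sensillum extracellular recording from at1 OSNs of flies expressing the receptor transgene instead of Or67d (UAS-Or crossed to Or67d-GAL4). Flies reared at 25 °C, 12 h:12 h light:dark. Stimuli lasted 500 ms, delivered from filter-paper cartridges loaded with 10 ng to 100 µg pheromone diluted in hexane.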
# [9] = system: SlitOR5; experiment: Single-sensillum recordings on Drosophila at1 OSNs expressing SlitOR5; assay type: cell-based, S. littoralis; details: 10 μg loaded in the stimulus cartridge; panel of 26 pheromone compounds
# Summary of the method: as §1
# [10] = system: AncOR5; experiment: Single-sensillum recordings on Drosophila at1 OSNs expressing resurrected AncOR5; assay type: cell-based, ancestor of S. littoralis and S. litura; details: 10 μg loaded in the stimulus cartridge; panel of 26 pheromone compounds
# [11] = system: AncOR5; experiment: Two-electrode voltage-clamp on Xenopus oocytes coexpressing AncOR5 and SlitOrco; assay type: cell-based, ancestor of S. littoralis and S. litura
# [12] = system: SlituOR75; experiment: Single-sensillum recordings on Drosophila at1 OSNs expressing SlituOR75; assay type: cell-based, S. litura; details: 10 μg loaded in the stimulus cartridge; panel of 26 pheromone compounds
# Summary of the method: as §1
# [13] = system: S. exigua males; details: cited from earlier work
# [14] = system: SlituOR5; experiment: Single-sensillum recordings on Drosophila at1 OSNs expressing SlituOR5; assay type: cell-based, S. litura; details: 10 μg loaded in the stimulus cartridge; panel of 26 pheromone compounds
# [15] = system: S. littoralis and S. litura males; details: detection of the compound; cited from earlier work
# [16] = system: AncOR5_75; assay type: cell-based, ancestor of S. littoralis and S. litura; details: doses 10 ng to 100 µg in the stimulus cartridge
# Summary of the method: as §2
# [17] = system: AncOR5_75_mut8x; assay type: cell-based; details: read-out: EC50, AncOR5_75_mut8x; Xenopus oocytes, concentrations 10^–8 to 10^–4 M
# [18] = system: AncOR5_75 V79L_A143T_A204V; assay type: cell-based; details: 10^−5 M solution; panel of six S. littoralis pheromone compounds
# Summary of the method: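 Mutation introduced into the pCS2+ ancestral-receptor plasmid and confirmed by Sanger sequencing. Capped cRNA made with SP6 from NotI-linearized template, coexpressed with SlitOrco in Xenopus oocytes. Two-electrode voltage-clamp inward currents to six compounds at 10^-5 M, diluted from 0.1 M DMSO stocks into Ringer's (HEPES, pH 7.6). Ringer's with 0.01% DMSO as negative control. Tuning compared by principal component analysis.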
compound,measurement,setting,value
"CC/C=C/CCCCCCCCCCOC(C)=O [(E)-11-14:OAc, (E)-11-tetradecenyl acetate]",Proportion of males approaching the source in wind tunnel,[1],strongly increased the proportion of males approaching the source
"CCCC/C=C\CCCCCCCCO [(Z)-9-14:OH, (Z)-9-tetradecen-1-ol]",Effect on trap catches of S. littoralis males,[2],reduces catches in traps
same,Effect on trap catches of S. litura males,[3],reduces catches in traps
"CC/C=C\CCCCCCCCCCOC(C)=O [(Z)-11-14:OAc, (Z)-11-tetradecenyl acetate]","Response spectrum (inward current), SfruOR5",[4],best SfruOR5 ligands
same,Proportion of males approaching the source in wind tunnel,[1],strongly increased the proportion of males approaching the source
"CC/C=C/C=C\CCCCCCCCOC(C)=O [(Z,E)-9,11-14:OAc, (Z,E)-9,11-tetradecadienyl acetate]","Response spectrum (inward current), SlituOR5",[5],narrowly tuned
same,"Response spectrum (inward current), SfruOR5",[4],can bind
same,"Response spectrum (inward current), SexiOR5",[6],can bind
same,Action potential frequency of at1 OSNs expressing SlitOR75,[7],low responses
same,"Activation threshold / sensitivity, dose–response of AncOR75",[8],same activation threshold as AncOR5
same,Action potential frequency of at1 OSNs expressing SlitOR5,[9],strong responses
same,Action potential frequency of at1 OSNs expressing AncOR5,[10],responded specifically
same,"Inward current, AncOR5","[11]; 10^−5 M solution, panel of six S. littoralis pheromone compounds",specifically responded
same,EC50,"[11]; read-out: EC50, AncOR5, Xenopus oocytes, concentrations 10^–8 to 10^–4 M",1.1 µM
same,Action potential frequency of at1 OSNs expressing SlituOR75,[12],low responses
same,Effect on trap catches of S. exigua males,[13],decreases trap catches
same,Action potential frequency of at1 OSNs expressing SlituOR5,[14],strong responses
same,Male attraction,[15],necessary and sufficient to trigger male attraction
same,"Activation threshold / sensitivity, dose–response of AncOR5_75",[16],same activation threshold as AncOR5
same,EC50,[17],0.4 µM
"C/C=C/C/C=C\CCCCCCCCOC(C)=O [(Z,E)-9,12-14:OAc, (Z,E)-9,12-tetradecadienyl acetate]","Inward current, triple-mutant V79L_A143T_A204V",[18],narrow tuning
"CC/C=C\C=C/CCCCCCCCOC(C)=O [(Z,Z)-9,11-14:OAc, (Z,Z)-9,11-tetradecadienyl acetate]","Activation threshold / sensitivity, dose–response of AncOR75",[8],best ligand
same,Action potential frequency of at1 OSNs expressing SlituOR5,[14],significant yet minor response
same,"Activation threshold / sensitivity, dose–response of AncOR5_75",[16],best ligand
